Experimental findings from ChEMBL document CHEMBL5104176 (J Med Chem, 2022) are described below.

One assay deals with D(2) dopamine receptor (Homo sapiens, UniProt P14416). Put plainly: Displacement of [3H]N-methylspiperone from human D2L receptor expressed in HEK293T cell membrane incubated for 1 hr by MicroBeta scintillation counting method. The class given is cell membranes. The method in brief: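 Membranes from stably transfected HEK293 cells (hD2L, hD3 or hD4.4), 20 μg (D2, D3) or 30 μg (D4) protein/well. Incubated 1 h at room temperature in EBSS binding buffer, pH 7.4, with 0.4 nM [3H]N-methylspiperone and 10 half-log dilutions in triplicate. 10 μM (+)-butaclamol defines nonspecific binding. GF filtration, scintillation counting.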
D(2) dopamine receptor, sequence (P14416 whole entry): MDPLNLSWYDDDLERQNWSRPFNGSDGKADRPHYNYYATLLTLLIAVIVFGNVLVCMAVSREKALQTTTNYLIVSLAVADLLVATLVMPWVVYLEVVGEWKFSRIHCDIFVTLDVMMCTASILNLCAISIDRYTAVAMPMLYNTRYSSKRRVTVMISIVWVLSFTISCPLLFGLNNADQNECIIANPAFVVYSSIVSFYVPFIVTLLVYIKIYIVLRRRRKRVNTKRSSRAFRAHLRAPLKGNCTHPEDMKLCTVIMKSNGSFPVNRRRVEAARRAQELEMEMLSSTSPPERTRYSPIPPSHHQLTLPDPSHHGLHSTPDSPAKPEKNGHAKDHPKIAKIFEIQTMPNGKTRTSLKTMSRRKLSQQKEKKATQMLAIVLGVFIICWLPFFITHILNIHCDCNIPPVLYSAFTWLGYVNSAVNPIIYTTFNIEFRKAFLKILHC

A further assay concerns the target D(3) dopamine receptor (Homo sapiens, UniProt P35462). Put plainly: Displacement of [3H]N-methylspiperone from human D3R receptor expressed in HEK293T cell membrane incubated for 1 hr by MicroBeta scintillation counting method. Format: cell membranes. The method in brief:
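Membranes from stably transfected HEK293 cells (hD2L, hD3 or hD4.4), 20 μg (D2, D3) or 30 μg (D4) protein/well. Incubated 1 h at room temperature in EBSS binding buffer, pH 7.4, with 0.4 nM [3H]N-methylspiperone and 10 half-log dilutions in triplicate. 10 μM (+)-butaclamol defines nonspecific binding. GF filtration, scintillation counting. Ki by Cheng–Prusoff from ≥3 experiments; selectivity is the Ki ratio.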

The target of another assay is T1, D(4) dopamine receptor (Homo sapiens, UniProt P21917).
T1 sequence (P21917 whole entry): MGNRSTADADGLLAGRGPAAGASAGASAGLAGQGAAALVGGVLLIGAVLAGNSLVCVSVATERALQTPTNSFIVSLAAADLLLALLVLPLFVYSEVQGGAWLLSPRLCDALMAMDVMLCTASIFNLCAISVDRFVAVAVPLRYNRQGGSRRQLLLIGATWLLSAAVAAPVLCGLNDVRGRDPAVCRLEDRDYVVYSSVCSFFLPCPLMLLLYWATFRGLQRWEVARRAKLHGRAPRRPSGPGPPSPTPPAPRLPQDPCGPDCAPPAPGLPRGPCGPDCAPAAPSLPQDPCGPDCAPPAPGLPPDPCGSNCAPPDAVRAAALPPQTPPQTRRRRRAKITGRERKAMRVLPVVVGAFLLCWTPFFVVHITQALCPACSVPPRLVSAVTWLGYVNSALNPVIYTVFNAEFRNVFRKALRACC
Put plainly: Displacement of [3H]N-methylspiperone from human D4.4 receptor expressed in HEK293T cell membrane incubated for 1 hr by MicroBeta scintillation counting method. The class given is cell membranes.

Assay [1] in a line: Selectivity ratio of Ki for displacement of [3H]N-methylspiperone from human D3R expressed in HEK293T cell membrane to Ki for displacement of [3H]N-methylspiperone from human D4.4 receptor expressed in HEK293T cell membrane.
A short description of assay [2]: Selectivity ratio of Ki for displacement of [3H]N-methylspiperone from human D2L receptor expressed in HEK293T cell membrane to Ki for displacement of [3H]N-methylspiperone from human D4.4 receptor expressed in HEK293T cell membrane. (In general: Loss of bound radioactivity is the signal in a displacement assay; it reports binding, not function.)
Assay [3] addresses T2, D(4) dopamine receptor (Homo sapiens) (UniProt P21917).
T2 sequence (whole entry): T1 sequence (P21917 whole entry)
Put plainly: Agonist activity at D4R (unknown origin) expressed in human HEK293T cells assessed as G0 protein activation measured after 2.5 mins by BRET assay relative to control. The class given is functional, cell-based. Conditions: filed as agonist. The method in brief: (§1)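 Transiently transfected HEK293T cells (15 μg plasmid cDNA, polyethyleneimine, 6 h, assayed after 48 h). Gαi1 or GαoA fused to RLuc8 and Gγ2 to mVenus for G protein activation; D4 receptor fused to RLuc8 and β-arrestin to mVenus for recruitment. About 2×10^5 cells/well in PBS with 0.1% glucose and 200 μM Na bisulfite. Coelenterazine H 5 μM. Read 530/485 nm; RLuc8-only background subtracted.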

Assay [4] has as its target T2, D(4) dopamine receptor (Homo sapiens). Put plainly: Agonist activity at D4R (unknown origin) expressed in human HEK293T cells assessed as Gi protein activation measured after 2.5 mins by BRET assay relative to control. Format: functional, cell-based. Conditions: filed as agonist. The method in brief: as §1
The target is the same in assay [5]. The assay is described as follows: Agonist activity at D4R (unknown origin) expressed in human HEK293T cells assessed as beta arrestin-2 recruitment measured after 2.5 mins by BRET assay relative to control. Conditions: filed as agonist. The class given is functional, cell-based. The method in brief:
as §1
In general terms: Recruitment of arrestin is a read-out of receptor activation apart from second messengers.

Assay [6] concerns T98G. Put plainly: Cytotoxicity against human T98G cells assessed as reduction in cell viability at 5 to 50 uM incubated for 24 hrs by MTS assay. Conditions: dose 5-50 µM. Format: functional, cell-based. The method in brief: (§2)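 Cells seeded at 5,000/well and grown to 80% confluence: T98 and U251 in EMEM with 10% serum; GSC#83 as spheres in serum-free DMEM/F12 with EGF and bFGF. Treated 24 h at 5–50 μM in DMSO, with a DMSO vehicle control. MTS reagent added and formazan absorbance read at 490 nm. n = 6; two-way ANOVA.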
On the technique in general: Formazan colour is commonly taken as a measure of viable cells.

Assay [7] deals with U-251. Put plainly: Cytotoxicity against human U-251 cells assessed as reduction in cell viability at 5 to 50 uM incubated for 24 hrs by MTS assay. Conditions: dose 5-50 µM. Format: functional, cell-based. The method in brief: as §2
In assay [8] the test system is GSC#83. Put plainly: Cytotoxicity against human GSC#83 cells assessed as reduction in cell viability at 5 to 50 uM incubated for 24 hrs by MTS assay. Format: functional, cell-based. Conditions: dose 5-50 µM. The method in brief: as §2
The test system of assay [9] is T98G. The assay is described as follows: Cytotoxicity against human T98G cells assessed as reduction in cell viability at 10 uM incubated for 24 hrs by MTS assay. The class given is functional, cell-based. The method in brief: as §2
Assay [10] concerns U-251. Put plainly: Cytotoxicity against human U-251 cells assessed as reduction in cell viability at 10 uM incubated for 24 hrs by MTS assay. The class given is functional, cell-based. The method in brief: as §2
In assay [11] the test system is GSC#83. The assay is described as follows: Cytotoxicity against human GSC#83 cells assessed as reduction in cell viability at 10 uM incubated for 24 hrs by MTS assay. The class given is functional, cell-based. The method in brief: as §2

The structures appear in SMILES notation. Activity calls are given as the source filed them. No cut-off for these calls is given here.

D(3) dopamine receptor, sequence (P35462 whole entry): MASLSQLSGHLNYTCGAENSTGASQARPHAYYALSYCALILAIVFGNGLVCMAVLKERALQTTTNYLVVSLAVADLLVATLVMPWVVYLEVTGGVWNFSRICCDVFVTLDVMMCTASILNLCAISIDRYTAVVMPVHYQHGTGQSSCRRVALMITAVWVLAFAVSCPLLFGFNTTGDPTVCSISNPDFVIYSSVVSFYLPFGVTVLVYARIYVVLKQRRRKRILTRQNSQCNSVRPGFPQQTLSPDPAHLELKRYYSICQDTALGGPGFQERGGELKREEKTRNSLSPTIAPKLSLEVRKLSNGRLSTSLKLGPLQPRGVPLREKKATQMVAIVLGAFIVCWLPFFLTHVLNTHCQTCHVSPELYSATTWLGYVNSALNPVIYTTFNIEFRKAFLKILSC

The term Ki denotes the equilibrium dissociation constant of an inhibitor or competing ligand from its target. A high value points to lower affinity. Consider `COc1ccccc1N1CCN(CCCN2C(=O)CCc3ccccc32)CC1`, for which the Ki was 81.3 nM at D(2) dopamine receptor, 100 nM on D(3) dopamine receptor and 0.617 nM on D(4) dopamine receptor. In addition, the Ratio Ki in assay [1] was found to be 162; in assay [2], 132.
The corresponding values for `Cc1ccccc1N1CCN(CCCN2C(=O)CCc3ccccc32)CC1` are 398 nM, 275 nM, 1.35 nM, 204 and 295.
On to `O=C1CCc2ccccc2N1CCCCN1CCN(c2ccccc2)CC1`, for which the Ki on D(2) dopamine receptor was 1120 nM; on D(3) dopamine receptor it was 81.3 nM; on D(4) dopamine receptor it was 4.27 nM. The Ratio Ki in assay [1] is 19; in [2] it was 263.
The matching figures for `c1ccc(N2CCN(CCCn3ccc4ccccc43)CC2)cc1`: 724 nM, 490 nM, 1.91 nM, 257 and 380.
The corresponding values for `COc1cccc(N2CCN(CCCN3C(=O)CCc4ccccc43)CC2)c1` are 3090 nM, 1550 nM, 4.17 nM, 372 and 741.
For `O=C1CCc2ccccc2N1CCCN1CCN(c2ccccc2)CC1`, the results for the Ratio Ki in assay [1] and in assay [2] were 457 and 380, respectively.
Take `O=C1CCc2ccccc2N1CCCN1CCN(c2cccc(Cl)c2Cl)CC1`: the Ki on D(3) dopamine receptor was 21.4 nM; at D(4) dopamine receptor, 0.692 nM.
Regarding `O=C1CCc2ccccc2N1CCN1CCN(c2ccccc2)CC1`, the Ki at D(2) dopamine receptor is 12900 nM; at D(3) dopamine receptor, 1070 nM; on D(4) dopamine receptor it was 63.1 nM. In addition, the Ratio Ki in assay [1] is 17; in [2] it was 204.
As for `Cc1cccc(N2CCN(CCCN3C(=O)CCc4ccccc43)CC2)c1`, the inhibition constant Ki on D(2) dopamine receptor is 1450 nM; on D(3) dopamine receptor it was 794 nM; at D(4) dopamine receptor, 1.78 nM. Also, the Ratio Ki in assay [1] was determined as 447; in assay [2], 813.
As usually defined, the Emax is the greatest response seen or fitted, relative to the assay's reference. For the molecule `NCCc1ccc(O)c(O)c1`, the maximum response (Emax) in assay [3], in [4] and in assay [5] was 100% in each case.
Take `c1ccc(N2CCN(CCCc3nc4ccccc4o3)CC2)cc1`: the Ki was 1700 nM on D(2) dopamine receptor, 813 nM at D(3) dopamine receptor and 37.2 nM on D(4) dopamine receptor. Further, the Ratio Ki stood at 22 in [1] and 46 in [2].
The matching figures for `c1ccc(N2CCN(CCCn3cnc4ccccc43)CC2)cc1`: 12000 nM, 8910 nM, 12.3 nM, 719 and 977.
In the case of `O=C1CCc2ccccc2N1CCCN1CCN(c2ncccn2)CC1`, the Ki at D(2) dopamine receptor was 3980 nM; at D(3) dopamine receptor it was 2290 nM; at D(4) dopamine receptor, 4.47 nM. Besides, the Ratio Ki in [1] is 513; in assay [2] it was 891.
The matching figures for `c1ccc(N2CCN(CCCc3nc4ccccc4s3)CC2)cc1`: 1780 nM, 692 nM, 10.2 nM, 68 and 174.
Take `Cn1nnc2c(C(N)=O)ncn2c1=O`: the outcome with T98G [6], in the assay on U-251 [7], in the assay on GSC#83 [8], with T98G [9], with U-251 [10] and with GSC#83 [11] was Active.
On to `O=C1CCc2ccccc2N1CCCN1CCN(c2ccc([N+](=O)[O-])cc2)CC1`, for which the Ki was 24000 nM on D(2) dopamine receptor, 11000 nM at D(3) dopamine receptor and 6.61 nM at D(4) dopamine receptor. Moreover, the Ratio Ki in [1] is 1660; in [2], 3630.
The matching figures for `O=C1CCc2ccccc2N1CCCN1CCN(c2ccc(Cl)c(Cl)c2)CC1`: 955 nM, 631 nM, 0.871 nM, 725 and 1100.
The corresponding values for `c1ccc(N2CCN(CCCN3CCCc4ccccc43)CC2)cc1` are 708 nM, 562 nM, 2.63 nM, 214 and 269.
The corresponding values for `O=C1CCc2ccccc2N1CCCN1CCN(c2ccc(Cl)cc2Cl)CC1` are 550 nM, 501 nM, 0.676 nM, 744 and 827.
For the molecule `O=C1CCc2ccccc2N1CCCN1CCN(c2cccc([N+](=O)[O-])c2)CC1`, the Ki at D(2) dopamine receptor was 2510 nM; on D(3) dopamine receptor, 1260 nM; on D(4) dopamine receptor, 3.55 nM. Also, the Ratio Ki in assay [1] came to 355; in assay [2], 708.
As for `O=C1CCc2ccccc2N1CCCCCN1CCN(c2ccccc2)CC1`, the Ki on D(2) dopamine receptor is 282 nM; on D(3) dopamine receptor, 195 nM; on D(4) dopamine receptor it was 23.4 nM. Besides, the Ratio Ki in assay [1] is 8; in assay [2], 12.
The matching figures for `N#Cc1ccccc1N1CCN(CCCN2C(=O)CCc3ccccc32)CC1`: 355 nM, 339 nM, 1.07 nM, 316 and 331.
The matching figures for `c1ccc(N2CCN(CCCc3nc4ccccc4[nH]3)CC2)cc1`: 6170 nM, 832 nM, 30.2 nM, 28 and 204.
The corresponding values for `O=C1CCc2ccccc2N1CCCN1CCN(c2ccccc2[N+](=O)[O-])CC1` are 132 nM, 129 nM, 0.407 nM, 316 and 324.
`CCCCC1CCN(CCCN2C(=O)CCc3ccccc32)CC1`: the figures for the Ratio Ki in [1] and in assay [2] were 631 and 691, respectively.
As to `Fc1ccc(N2CCN(CCC3OCCc4ccccc43)CC2)cc1` (stereo unspecified), the result in the assay with T98G [6], in the assay with U-251 [7], with GSC#83 [8], with T98G [9], in the assay on U-251 [10] and in the assay with GSC#83 [11] was Active.
